ChEMBL document CHEMBL3091335, “Design and synthesis of potent and selective P2X₃ receptor antagonists derived from PPADS as potential pain modulators” (Eur J Med Chem, 2013)
Positions count from the first letter of the chain named.

How the values were obtained:
P2X purinoceptor 1 [1] = target: T1, P2X purinoceptor 1 (Rattus norvegicus, UniProt P47824); assay: Antagonist activity at recombinant rat P2X1 receptor expressed in Xenopus oocytes assessed as ion flux stimulation; type: cell-based
T1 sequence (P47824 whole entry): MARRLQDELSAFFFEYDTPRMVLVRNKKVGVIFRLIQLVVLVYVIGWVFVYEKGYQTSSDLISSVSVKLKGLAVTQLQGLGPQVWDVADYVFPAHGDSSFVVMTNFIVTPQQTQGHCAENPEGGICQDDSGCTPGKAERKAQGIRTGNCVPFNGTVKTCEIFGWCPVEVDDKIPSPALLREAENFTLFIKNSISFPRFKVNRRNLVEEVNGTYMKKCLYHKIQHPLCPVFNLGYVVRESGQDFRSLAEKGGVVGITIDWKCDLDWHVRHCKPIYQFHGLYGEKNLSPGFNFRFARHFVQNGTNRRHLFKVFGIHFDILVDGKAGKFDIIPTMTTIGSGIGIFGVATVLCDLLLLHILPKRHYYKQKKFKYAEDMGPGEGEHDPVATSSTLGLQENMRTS

P2X purinoceptor 1 [2] = target: T2, P2X purinoceptor 1 (Mus musculus, UniProt P51576); assay: Antagonist activity at recombinant mouse P2X1 receptor expressed in Xenopus oocytes assessed as inhibition of ATP-induced ion current preincubated for 20 mins followed by ATP addition by two-electrode voltage clamp assay; type: cell-based
T2 sequence (P51576 whole entry): T1 sequence (P47824 whole entry) with D60G, V108M, T113A, R180H, Q223L, N231S, K260E, H314R, H381R, V384A
How it was run: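 Defolliculated Xenopus oocytes were injected with mP2X1 or hP2X3 cRNA (40 nL), held 24 h at 18 °C in Barth's solution, then stored at 4 °C for up to 12 days. Two-electrode voltage clamp was run at Vh −70 mV in HEPES/BaCl2 buffer at pH 7.5. ATP was superfused for 60–120 s with 20 min washout. Currents were normalized to the ATP response, giving % inhibition or IC50 from inhibition curves; mean ± SEM, n≥3.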

P2X purinoceptor 7 [3] = target: T3, P2X purinoceptor 7 (Homo sapiens, UniProt Q99572); assay: Antagonist activity at human P2X7 receptor expressed in HEK293 cells assessed as inhibition of BzATP-induced accumulation of ethidium+ after 120 mins by fluorescence assay; type: cell-based
T3 sequence (Q99572 whole entry): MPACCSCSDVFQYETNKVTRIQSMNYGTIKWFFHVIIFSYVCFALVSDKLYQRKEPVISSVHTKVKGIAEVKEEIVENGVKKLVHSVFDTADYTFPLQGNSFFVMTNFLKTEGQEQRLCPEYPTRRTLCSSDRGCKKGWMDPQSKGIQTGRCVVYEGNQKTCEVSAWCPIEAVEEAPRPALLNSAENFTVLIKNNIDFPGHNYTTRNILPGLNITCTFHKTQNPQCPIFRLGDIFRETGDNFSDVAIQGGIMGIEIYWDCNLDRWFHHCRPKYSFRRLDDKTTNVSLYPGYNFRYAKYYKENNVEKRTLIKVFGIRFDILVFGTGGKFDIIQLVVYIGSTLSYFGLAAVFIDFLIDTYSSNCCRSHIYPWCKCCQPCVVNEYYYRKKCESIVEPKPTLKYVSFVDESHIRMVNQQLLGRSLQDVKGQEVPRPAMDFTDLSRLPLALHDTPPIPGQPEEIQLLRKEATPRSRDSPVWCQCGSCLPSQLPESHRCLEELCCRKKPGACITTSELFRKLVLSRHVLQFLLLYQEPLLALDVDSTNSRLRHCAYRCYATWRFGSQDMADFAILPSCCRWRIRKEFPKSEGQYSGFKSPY

P2X purinoceptor 7 [4] = target: T3, P2X purinoceptor 7; assay: Antagonist activity at recombinant human P2X7 receptor assessed as inhibition of BzATP-mediated Yo-Pro uptake measured for 1 hr by FLIPR assay

Q: Cc1nc(/N=N/c2ccc(C(=O)O)cc2)c(COP(=O)(O)O)c(C=O)c1O was tested. Which IC50 (P2X purinoceptor 1 [1]) did it give?
A: The IC50 was 43 nM.

Q: What about the IC50 (P2X purinoceptor 1 [2]) of the same molecule?
A: Its IC50 is 30 nM.

Q: Which IC50 (P2X purinoceptor 7 [3]) does the source give for CN([C@@H](Cc1ccc(OS(=O)(=O)c2cccc3cnccc23)cc1)C(=O)N1CCN(c2ccccc2)CC1)S(=O)(=O)c1cccc2cnccc12 here?
A: The IC50 was 158 nM.

Q: What about the IC50 (P2X purinoceptor 7 [4]) of the same molecule?
A: The IC50 was 210 nM.
